From ChEMBL document CHEMBL4602726, “Discovery of the First Vitamin K Analogue as a Potential Treatment of Pharmacoresistant Seizures” (J Med Chem, 2020)

Assays:
[1] = test system: Mus musculus; test: Anti-seizure activity in CF1 mouse assessed as attenuation of psychomotor seizures at stimulus intensities of 32 mA at 400 mg/kg, ip measured at 0.25 to 4 hrs by 6 Hz limbic seizure test relative to control; type: functional
Outline: (§1)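 Male CF-1 mice, n=8 per dose. 6 Hz, 3 s corneal stimulation at 32 or 44 mA. Compound given ip in miglyol840/DMSO (95%/5%). Time of peak effect found by testing at 0.25–4 h; dose-response run at that time. Protected if no stun, jaw/forelimb clonus, vibrissae twitching or Straub tail for ≥1 s. ED50 by Probit analysis.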

[2] = test system: Mus musculus; test: Anti-seizure activity in CF1 mouse assessed as attenuation of psychomotor seizures at stimulus intensities of 44 mA at 400 mg/kg, ip measured at 0.25 to 4 hrs by 6 Hz limbic seizure test relative to control; type: functional; outline: as §1
[3] = Toxicity in CF1 mouse assessed as induction of motor/sedative effects at 400 mg/kg, ip; type: organism-based; conditions: in vivo
Outline: (§2)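 Rotarod at 6 rpm on the same animals immediately before 6 Hz stimulation, 1 h after ip dosing. A mouse falling three times within one minute was scored impaired.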

[4] = Toxicity in CF1 mouse assessed as induction of lethargy; conditions: in vivo
[5] = Toxicity in CF1 mouse assessed as induction of motor impairment during acute (1 hr) observation period up to 800 mg/kg by rotarod assay; type: organism-based; conditions: in vivo; outline: as §2
[6] = Drug level in CD1 mouse plasma at 400 mg/kg, ip after 0.5 hrs by LC-MS/MS analysis; type: ADME, organism-based
Outline: (§3)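 Male mice fasted overnight and given ip dose in 95% Miglyol 840/5% DMSO. Plasma precipitated 3:1 with acetonitrile plus internal standard. Brain homogenized 3:1 in PBS, then acetonitrile extraction. LC-MS/MS in MRM mode, standard curve 1 ng/mL–10 μg/mL. Ratio = mean tissue (ng/g) over mean plasma (ng/mL) concentration.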

[7] = Drug level in CD1 mouse plasma at 400 mg/kg, ip after 4 hrs by LC-MS/MS analysis; type: ADME, organism-based; outline: as §3
[8] = Drug level in CD1 mouse plasma at 400 mg/kg, ip after 8 hrs by LC-MS/MS analysis; type: ADME, organism-based; outline: as §3
[9] = Drug level in CD1 mouse brain at 400 mg/kg, ip after 0.5 hrs by LC-MS/MS analysis; type: ADME, organism-based; conditions: read-out: Drug uptake; outline: as §3
[10] = Drug level in CD1 mouse brain at 400 mg/kg, ip after 1 hr by LC-MS/MS analysis; type: ADME, organism-based; conditions: read-out: Drug uptake; outline: as §3
[11] = Drug level in CD1 mouse brain at 400 mg/kg, ip after 4 hrs by LC-MS/MS analysis; type: ADME, organism-based; conditions: read-out: Drug uptake; outline: as §3
[12] = Drug level in CD1 mouse brain at 400 mg/kg, ip after 8 hrs by LC-MS/MS analysis; type: ADME, organism-based; conditions: read-out: Drug uptake; outline: as §3
[13] = Ratio of drug level in brain to plasma in CD1 mouse at 400 mg/kg, ip after 1 hr by LC-MS/MS analysis; type: ADME, organism-based; conditions: brain and plasma, read-out: BPR; outline: as §3
[14] = Ratio of drug level in brain to plasma in CD1 mouse at 400 mg/kg, ip after 2 hrs by LC-MS/MS analysis; type: ADME, organism-based; conditions: brain and plasma, read-out: BPR; outline: as §3
[15] = Ratio of drug level in brain to plasma in CD1 mouse at 400 mg/kg, ip after 4 hrs by LC-MS/MS analysis; type: ADME, organism-based; conditions: brain and plasma, read-out: BPR; outline: as §3
[16] = Tmax in CD1 mouse at 20 mg/kg, ip measured after 0.083 to 24 hrs by LC-MS/MS analysis; type: ADME, organism-based; conditions: in vivo
[17] = Cmax in CD1 mouse at 20 mg/kg, ip measured after 0.083 to 24 hrs by LC-MS/MS analysis; type: ADME, organism-based; set-up: dose 20 mg/kg, route intraperitoneal; conditions: in vivo
Outline: (§4)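 Male CD-1 mice, 3 per route. Oral and ip at 20 mg/kg by gavage needle; iv at 5 mg/kg by tail vein. Vehicles were 20% DMA:40% PEG300:40% H2O for oral/iv and 5% DMSO:95% Neobee for ip. Blood sampled 0.083–24 h, plasma protein-precipitated with acetonitrile plus internal standard, LC-MS/MS (MRM). Non-compartmental analysis, linear trapezoidal AUC.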

[18] = target: Voltage-gated inwardly rectifying potassium channel KCNH2 (Homo sapiens, UniProt Q12809); test: Inhibition of human ERG
[19] = Drug level corresponding to free EC50 in CD1 mouse at 200 to 400 mg/kg, ip by LC-MS/MS analysis; type: ADME, organism-based; conditions: in vivo
[20] = Drug reactivity with 2-mercaptoethanol measured over 6 hrs; type: physicochemical
[21] = Drug reactivity with 2-mercaptoethanol measured over 24 hrs; type: physicochemical
[22] = AUClast in CD1 mouse at 20 mg/kg, po measured after 0.083 to 24 hrs by LC-MS/MS analysis; type: ADME, organism-based; set-up: time 0.083-24 hr, dose 20 mg/kg, route oral; conditions: in vivo; outline: as §4
[23] = Oral bio availability in CD1 mouse at 20 mg/kg measured after 0.083 to 24 hrs by LC-MS/MS analysis; type: ADME, organism-based; conditions: in vivo; outline: as §4
[24] = target: Cytochrome P450 2C9 (Homo sapiens, UniProt P11712); test: Inhibition of CYP2C9 in human liver microsomes using isoform-specific probe substrates incubated for 15 to 30 mins by LC-MS/MS analysis; type: ADME
Outline: (§5)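 Pooled mixed-gender human liver microsomes 0.2 mg/mL in 100 mM potassium phosphate with 2 mM NADPH. Isoform-specific probe substrates near Km. Organic solvent ≤1% final. Incubated 37°C for 15–30 min, quenched with acetonitrile plus internal standard. Probe metabolites measured by LC-MS/MS; percent inhibition versus vehicle, IC50 by variable-slope sigmoid fit.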

[25] = target: Cytochrome P450 2C19 (Homo sapiens, UniProt P33261); test: Inhibition of CYP2C19 in human liver microsomes using isoform-specific probe substrates incubated for 15 to 30 mins by LC-MS/MS analysis; type: ADME; outline: as §5
[26] = target: Cytochrome P450 2D6 (Homo sapiens, UniProt P10635); test: Inhibition of CYP2D6 in human liver microsomes using isoform-specific probe substrates incubated for 15 to 30 mins by LC-MS/MS analysis; type: ADME; outline: as §5
[27] = target: T1, Cytochrome P450 2C8 (Homo sapiens, UniProt P10632); test: Inhibition of CYP2C8 in human liver microsomes using isoform-specific probe substrates incubated for 15 to 30 mins by LC-MS/MS analysis; type: ADME; outline: as §5
T1 sequence (P10632 whole entry): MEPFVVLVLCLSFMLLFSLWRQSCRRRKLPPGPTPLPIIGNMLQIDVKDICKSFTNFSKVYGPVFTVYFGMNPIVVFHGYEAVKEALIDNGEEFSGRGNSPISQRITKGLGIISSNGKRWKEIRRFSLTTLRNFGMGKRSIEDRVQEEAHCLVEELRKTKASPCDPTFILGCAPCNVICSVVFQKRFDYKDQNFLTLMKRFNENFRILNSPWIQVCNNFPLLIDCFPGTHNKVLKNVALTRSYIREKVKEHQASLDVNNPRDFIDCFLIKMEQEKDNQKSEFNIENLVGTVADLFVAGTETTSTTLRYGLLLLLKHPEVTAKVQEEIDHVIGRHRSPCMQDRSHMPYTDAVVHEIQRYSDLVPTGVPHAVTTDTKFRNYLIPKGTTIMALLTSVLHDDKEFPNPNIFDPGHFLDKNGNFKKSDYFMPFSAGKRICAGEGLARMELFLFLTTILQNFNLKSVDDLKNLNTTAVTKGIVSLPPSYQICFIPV

Chain of Cytochrome P450 2C19 (P33261 whole entry, canonical isoform): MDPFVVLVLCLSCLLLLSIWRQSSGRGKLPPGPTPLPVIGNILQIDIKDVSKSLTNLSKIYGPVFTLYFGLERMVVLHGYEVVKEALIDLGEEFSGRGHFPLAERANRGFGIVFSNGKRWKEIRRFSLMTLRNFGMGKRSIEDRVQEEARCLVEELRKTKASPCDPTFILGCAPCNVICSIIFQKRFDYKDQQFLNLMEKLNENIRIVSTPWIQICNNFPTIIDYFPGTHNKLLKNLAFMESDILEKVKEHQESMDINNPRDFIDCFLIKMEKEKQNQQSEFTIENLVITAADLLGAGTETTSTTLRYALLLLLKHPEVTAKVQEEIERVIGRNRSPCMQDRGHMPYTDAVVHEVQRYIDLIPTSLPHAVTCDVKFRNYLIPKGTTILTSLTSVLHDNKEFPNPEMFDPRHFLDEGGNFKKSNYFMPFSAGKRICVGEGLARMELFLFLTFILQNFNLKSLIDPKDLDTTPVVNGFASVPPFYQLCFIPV
Chain of Voltage-gated inwardly rectifying potassium channel KCNH2 (Q12809 whole entry): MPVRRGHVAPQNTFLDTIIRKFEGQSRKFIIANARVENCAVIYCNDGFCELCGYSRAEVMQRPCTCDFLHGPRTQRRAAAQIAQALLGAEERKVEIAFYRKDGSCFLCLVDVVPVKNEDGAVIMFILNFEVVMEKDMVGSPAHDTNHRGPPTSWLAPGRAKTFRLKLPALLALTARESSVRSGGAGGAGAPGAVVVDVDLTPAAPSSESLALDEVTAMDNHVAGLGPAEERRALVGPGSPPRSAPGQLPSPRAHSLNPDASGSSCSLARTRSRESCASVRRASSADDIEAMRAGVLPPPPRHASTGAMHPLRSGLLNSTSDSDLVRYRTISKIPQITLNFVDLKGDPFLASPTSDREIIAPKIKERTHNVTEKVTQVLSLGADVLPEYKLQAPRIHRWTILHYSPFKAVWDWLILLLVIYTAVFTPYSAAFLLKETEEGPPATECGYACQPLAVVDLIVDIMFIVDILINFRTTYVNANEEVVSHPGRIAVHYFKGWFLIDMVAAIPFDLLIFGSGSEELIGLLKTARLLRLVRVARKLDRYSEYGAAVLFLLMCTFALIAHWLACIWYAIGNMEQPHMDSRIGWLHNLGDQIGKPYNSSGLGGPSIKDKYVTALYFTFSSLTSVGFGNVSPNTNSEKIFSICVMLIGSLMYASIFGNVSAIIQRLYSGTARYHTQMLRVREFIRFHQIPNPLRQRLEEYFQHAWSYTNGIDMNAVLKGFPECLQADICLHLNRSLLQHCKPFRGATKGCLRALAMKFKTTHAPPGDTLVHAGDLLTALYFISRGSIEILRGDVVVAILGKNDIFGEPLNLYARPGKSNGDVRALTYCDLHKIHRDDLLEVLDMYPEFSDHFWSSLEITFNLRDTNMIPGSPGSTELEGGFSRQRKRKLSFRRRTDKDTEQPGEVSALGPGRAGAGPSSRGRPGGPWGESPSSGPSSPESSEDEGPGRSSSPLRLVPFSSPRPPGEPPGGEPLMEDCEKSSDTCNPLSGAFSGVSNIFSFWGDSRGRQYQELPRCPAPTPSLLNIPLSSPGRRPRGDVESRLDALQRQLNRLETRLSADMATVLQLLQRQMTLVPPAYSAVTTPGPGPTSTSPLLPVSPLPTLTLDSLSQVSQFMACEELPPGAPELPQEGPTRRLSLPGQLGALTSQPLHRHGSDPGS
Chain of Cytochrome P450 2C9 (P11712 whole entry, canonical isoform): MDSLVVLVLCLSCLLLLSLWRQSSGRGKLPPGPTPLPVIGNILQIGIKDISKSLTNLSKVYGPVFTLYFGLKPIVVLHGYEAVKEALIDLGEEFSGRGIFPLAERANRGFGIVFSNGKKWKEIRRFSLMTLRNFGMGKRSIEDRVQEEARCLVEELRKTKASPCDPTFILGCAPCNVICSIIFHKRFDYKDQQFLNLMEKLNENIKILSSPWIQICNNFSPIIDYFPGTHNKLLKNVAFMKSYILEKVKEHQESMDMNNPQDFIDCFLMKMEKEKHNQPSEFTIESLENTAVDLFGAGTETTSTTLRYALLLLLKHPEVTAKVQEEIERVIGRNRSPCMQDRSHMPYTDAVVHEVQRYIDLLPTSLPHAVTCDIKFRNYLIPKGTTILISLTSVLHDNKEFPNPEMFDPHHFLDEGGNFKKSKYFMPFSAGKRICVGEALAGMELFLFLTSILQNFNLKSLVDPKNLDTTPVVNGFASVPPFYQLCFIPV
Chain of Cytochrome P450 2D6 (P10635 whole entry, canonical isoform): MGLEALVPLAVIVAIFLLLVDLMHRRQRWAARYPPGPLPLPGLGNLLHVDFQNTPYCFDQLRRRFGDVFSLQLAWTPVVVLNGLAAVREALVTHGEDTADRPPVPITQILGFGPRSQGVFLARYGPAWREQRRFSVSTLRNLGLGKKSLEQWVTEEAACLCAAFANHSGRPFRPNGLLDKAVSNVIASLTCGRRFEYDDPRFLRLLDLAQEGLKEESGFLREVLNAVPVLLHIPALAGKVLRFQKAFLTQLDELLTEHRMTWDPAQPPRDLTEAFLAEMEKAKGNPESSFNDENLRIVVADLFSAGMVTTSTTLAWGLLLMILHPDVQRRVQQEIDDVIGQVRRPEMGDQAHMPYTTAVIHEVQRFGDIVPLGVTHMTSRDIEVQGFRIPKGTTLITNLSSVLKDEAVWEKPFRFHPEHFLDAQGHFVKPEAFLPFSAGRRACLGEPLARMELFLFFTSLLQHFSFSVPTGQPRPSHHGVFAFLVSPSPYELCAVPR

CC(C)CCNC1=CC(=O)c2ccccc2C1=O
Activity [1]: 100% | Activity [2]: 100% | Activity [3]: Non-Toxic | Activity [4]: Toxic | Activity [5]: Non-Toxic | concentration at 0.5 h [6]: 1260 ng/mL | concentration at 4 h [7]: 3740 ng/mL | concentration at 8 h [8]: 3220 ng/mL | concentration at 0.5 h [9]: 3320 ng/g | concentration at 1 h [10]: 3940 ng/g | concentration at 4 h [11]: 3760 ng/g | concentration at 8 h [12]: 2630 ng/g | Kp at 1 h [13]: 2.33 | Kp at 2 h [14]: 1.79 | Kp at 4 h [15]: 1 | Tmax [16]: 1 h | Cmax [17]: 320 ng/mL | IC50 [18]: > 30 µM | Drug uptake(free) [19]: 123 nM | Drug metabolism [20]: Metabolite_Notdetected | Drug metabolism [21]: Metabolite_Notdetected | AUC(0-t) [22]: 903 ng·h/mL | F [23]: 35.9% | IC50 [24]: 29.3 µM | IC50 [25]: 16.4 µM | IC50 [26]: > 100 µM | IC50 [27]: 54.1 µM
